# In ChEMBL document CHEMBL4017491, “Phthalazino[1,2-b]quinazolinones as p53 Activators: Cell Cycle Arrest, Apoptotic Response and Bak-Bcl-xl Complex Reorganization in Bladder Cancer Cells” (J Med Chem, 2017):
# Activity calls are given as the source filed them. No cut-off for these calls is given here.
# What was measured:
# [1] = system: T-24; assay: Induction of apoptosis in human T24 cells assessed as early apoptotic cells at 10 uM by Annexin V-FITC/propidium iodide based flow cytometric analysis (reference value: 1.79%); assay type: functional
# [2] = system: MGC-803; assay: Antiproliferative activity against human MGC803 cells by MTT assay; assay type: functional, cell-based
# Outline: (§1)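 Cell lines cultured in RPMI 1640 with 10% FBS. Viability read by MTT (5 mg/mL, 4 h at 37 °C), with formazan dissolved in DMSO and absorbance taken at 490 nm. Viability (%) = A490 treated / A490 control × 100. IC50 taken from dose-response curves, from three independent experiments each run in triplicate.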
# [3] = system: J82; assay: Cell cycle arrest in human J82 cells assessed as accumulation at G1 phase at 5 uM after 48 hrs by propidium iodide staining based FACS analysis (reference value: 42.29 %); assay type: functional
# Outline: (§2)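 Cells treated with 1−10 μM for 48 h, trypsinized, and fixed in 70% ethanol. Stained with 50 μg/mL propidium iodide and phase distribution analyzed by flow cytometry. Mean ± SD from three independent measurements.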
# [4] = system: T-24; assay: Induction of apoptosis in human T24 cells assessed as live cells at 5 uM by Annexin V-FITC/propidium iodide based flow cytometric analysis (reference value: 89.5%); assay type: functional
# [5] = system: T-24; assay: Antiproliferative activity against human T24 cells by MTT assay; assay type: functional, cell-based; outline: as §1
# [6] = system: T-24; assay: Induction of apoptosis in human T24 cells assessed as late apoptotic cells at 1 uM by Annexin V-FITC/propidium iodide based flow cytometric analysis (reference value: 0.193%); assay type: functional
# [7] = system: LNCaP; assay: Antiproliferative activity against human LNCAP cells harboring wild type p53 by MTT assay; assay type: functional, cell-based; outline: as §1
# [8] = system: Escherichia coli; assay: Induction of conformational change in Escherichia coli pBR322 DNA at 1 to 10 uM after 1 hr by DNA relaxation assay
# Outline: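 Plasmid pBR322 incubated 1 h with 1–10 μM in 5 mM Tris-HCl, 50 mM NaCl, pH 7.2. Samples run on 1.5% agarose and stained with 0.5 μg/mL ethidium bromide. Lane controls: 1% DMSO (negative) and ethidium bromide (positive).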
# [9] = system: T-24; assay: Effect on cell cycle distribution in human T24 cells assessed as live cells at 10 uM after 1 hr by Annexin V-FITC/propidium iodide staining based FACS analysis (reference value: 98.3%); assay type: functional
# [10] = system: T-24; assay: Cell cycle arrest in human T24 cells assessed as accumulation at S/G2 phase at 1 to 10 uM after 48 hrs by propidium iodide staining based FACS analysis; assay type: functional; outline: as §2
# [11] = system: T-24; assay: Effect on Bcl-2 expression in human T24 cells up to 10 uM after 24 hrs by Western blot analysis; assay type: functional, cell-based
# Outline: (§3)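 T24 cells, 3 × 10^5 per well, grown to 85−95% confluence, then exposed to 0−10 μM for 24 h. Whole-cell extracts in sample buffer run on SDS-polyacrylamide gels and transferred to nitrocellulose. Blots probed with primary antibodies and AP-linked anti-rabbit IgG, detected by ECL. Blots stripped and reprobed for β-actin as loading control.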
# [12] = system: T-24; assay: Induction of apoptosis in human T24 cells assessed as early apoptotic cells at 5 uM by Annexin V-FITC/propidium iodide based flow cytometric analysis (reference value: 1.79%); assay type: functional
# [13] = molecular target: Cellular tumor antigen p53 (Homo sapiens) (UniProt P04637); assay: Induction of phospho-p53 accumulation in human T24 cells assessed as disruption of Bak-Bcl-xl interaction up to 10 uM by coimmunoprecipitation assay; assay type: cell-based
# Chain of Cellular tumor antigen p53 (Homo sapiens) (P04637 whole entry, looked up): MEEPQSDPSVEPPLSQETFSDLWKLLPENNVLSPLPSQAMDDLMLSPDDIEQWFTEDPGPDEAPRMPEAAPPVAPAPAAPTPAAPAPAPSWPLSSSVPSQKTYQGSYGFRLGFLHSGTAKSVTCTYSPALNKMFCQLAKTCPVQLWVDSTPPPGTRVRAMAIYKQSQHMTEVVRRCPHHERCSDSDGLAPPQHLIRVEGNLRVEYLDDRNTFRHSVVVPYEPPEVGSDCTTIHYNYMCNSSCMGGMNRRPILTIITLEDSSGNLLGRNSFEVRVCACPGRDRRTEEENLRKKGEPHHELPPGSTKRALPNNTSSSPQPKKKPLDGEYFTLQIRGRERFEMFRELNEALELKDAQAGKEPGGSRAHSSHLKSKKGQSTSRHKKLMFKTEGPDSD
# [14] = system: T-24; assay: Induction of apoptosis in human T24 cells assessed as late apoptotic cells at 5 uM by Annexin V-FITC/propidium iodide based flow cytometric analysis (reference value: 0.193%); assay type: functional
# [15] = system: T-24; assay: Cell cycle arrest in human T24 cells assessed as reduction in cell size at 5 uM after 48 hrs by FACS analysis relative to control; assay type: functional; parameters: scale not given: the % may be the effect or the level left
# Outline: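 T24 cells treated for 48 h with 5 μM or DMSO, then ethanol-fixed and PI-stained. Relative cell size taken as mean forward scatter (FSC-H) by flow cytometry, compared with control.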
# [16] = system: T-24; assay: Cell cycle arrest in human T24 cells assessed as effect on CDK4 expression up to 10 uM after 24 hrs by Western blot analysis; assay type: functional, cell-based; outline: as §3
# [17] = molecular target: Cellular tumor antigen p53 (Homo sapiens) (UniProt P04637); assay: Induction of phospho-p53 accumulation in mitochondria of human T24 cells up to 10 uM after 24 hrs by Western blot method
# [18] = system: HepG2; assay: Antitumor activity against human HepG2 cells xenografted in BALB/C nude mouse assessed as tumor growth inhibition at 6 mg/kg, ip administered every 2 days for 16 days relative to control; assay type: functional; conditions: read-out: TGI
# Outline: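 Male BALB/C nude mice, 6 weeks old, given subcutaneous flank injection of 5 × 10^6 HepG2 cells; tumors of 80−200 mm3 randomized, n = 6/group. Dosing ip every other day, vehicle 5% DMSO in saline (v/v). Tumor length and width measured three times a week, volume V = lw2/2; growth inhibition expressed versus vehicle group. Body weight also recorded.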
# [19] = system: T-24; assay: Induction of apoptosis in human T24 cells assessed as increase in bim level up to 10 uM after 24 hrs by Western blot analysis; assay type: functional, cell-based
# Outline: (§4)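 T24 cells (3 × 10^5 per well) grown to 85–95% confluence, then exposed 24 h to 0–10 μM. Whole-cell extracts run on SDS-PAGE and blotted to nitrocellulose. Probed with the indicated antibodies and AP-linked anti-rabbit IgG, with ECL detection. Blots stripped and reprobed for β-actin as loading control.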
# [20] = system: T-24; assay: Induction of apoptosis in human T24 cells assessed as activation of caspase-3 at 1 uM by FITC-DEVD-FMK based flow cytometric analysis (reference value: 2.8%)
# [21] = system: T-24; assay: Induction of apoptosis in human T24 cells assessed as increase in bax level up to 10 uM after 24 hrs by Western blot analysis; assay type: functional, cell-based; outline: as §4
# [22] = system: T-24; assay: Effect on cell cycle distribution in human T24 cells assessed as late necrotic cells at 1 uM after 1 hr by Annexin V-FITC/propidium iodide staining based FACS analysis (reference value: 1.71%); assay type: functional
# [23] = system: T-24; assay: Antitumor activity against human T24 cells xenografted in BALB/C nude mouse assessed as tumor growth inhibition at 12 mg/kg, ip administered every 2 days for 16 days relative to control; assay type: functional; conditions: T-24, ip, read-out: TGI
# [24] = system: T-24; assay: Effect on Bcl-xl protein expression in human T24 cells at 1 to 10 uM after 24 hrs by Western bot method; assay type: functional, cell-based; outline: as §3
# [25] = system: T-24; assay: Induction of apoptosis in human T24 cells assessed as increase in […] level up to 10 uM after 24 hrs by Western blot analysis; assay type: functional, cell-based; outline: as §4
# [26] = system: J82; assay: Cell cycle arrest in human J82 cells assessed as accumulation at S phase at 10 uM after 48 hrs by propidium iodide staining based FACS analysis (reference value: 46.79 %); assay type: functional; outline: as §2
# [27] = system: T-24; assay: Effect on cell cycle distribution in human T24 cells assessed as early apoptotic cells at 5 uM after 1 hr by Annexin V-FITC/propidium iodide staining based FACS analysis relative to control; assay type: functional
# [28] = system: Mus musculus; assay: Induction of phospho-p53 expression in BALB/C nude mouse xenografted with human T24 cells at 6 to 12 mg/kg, ip administered every 2 days for 16 days by immunoblot analysis
structure (smiles),measurement,setting,value
CN(C)CCNc1nn2c(=O)c3cc(Br)ccc3nc2c2ccccc12,Activity,[1],29.4%
same,IC50,[2],4.29 µM
same,Activity,[3],17.78%
same,Activity,[4],62.8%
same,IC50,[5],3.09 µM
same,Activity,[6],5.29%
same,Activity,[7],Active
same,Activity,[8],inactive
same,Activity,[9],86.6%
same,Activity,[10],Active
same,Activity,[11],inactive
same,Activity,[12],26.4%
same,Activity,[13],Active
same,Activity,[14],10.2%
same,Activity,[15],87.7%
same,Activity,[16],inactive
same,Activity,[17],Active
same,inhibition in vivo at 6 mg/kg,[18],43.6%
same,Activity,[19],Active
same,Activity,[20],7%
same,Activity,[21],Active
same,Activity,[22],6.54%
same,inhibition in vivo at 12 mg/kg,[23],54.2%
same,Activity,[24],inactive
same,Activity,[25],Active
same,Activity,[26],64.2%
same,Activity,[27],0%
same,Activity,[28],Active
